From PMC12123421 (Journal of medicinal chemistry, 2022)
Entries after “also recorded” stand apart in the source; their conditions may differ.

Columns and labels:
[1] = system: immortalized oral keratinocyte (OKF6) cells; test: Cytotoxic effect on oral epithelial cells; format: cell-based, human; details: 24 h, microscopy
[2] = Cytotoxic effect on oral epithelial cells; format: cell-based, human; details: human, OKF6/hTERT immortalized oral keratinocyte cells
HepG2 = test: Mammalian cytotoxicity assay; format: cell-based; details: for concentration up to which no toxicity was exhibited (HepG2): range 0–62.6 μg/mL, 24 h; for non-toxic concentration as fold of bactericidal concentration (HepG2): vs bactericidal concentration against P. gingivalis
How it was run: (§1)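 Cells counted at about 80% confluence and seeded in 96-well plates: 10,000 cells/well for HEK-293, 3,000 cells/well for BEAS-2B and HepG2. Adhered 16 h at 37 °C, 5% CO2. Fresh medium with test compound at 0–62.6 μg/mL (from 1000× stocks) or 0.1% DMSO added, 24 h. Resazurin added 6 h; fluorescence read at 560/590 nm. Survival expressed relative to DMSO wells after medium-only blank subtraction.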

BEAS-2B = test: Mammalian cytotoxicity assay; format: cell-based, human; details: for concentration up to which no toxicity was observed (BEAS-2B): range 0–62.6 μg/mL, 24 h; for non-toxic concentration as fold of bactericidal concentration (BEAS-2B): vs bactericidal concentration against P. gingivalis
How it was run: as §1

P. gingivalis ATCC 33277 [3] = test: Percent growth inhibition of planktonic P. gingivalis, colorimetric WST-1 assay; format: cell-based, Porphyromonas gingivalis; details: for P. gingivalis growth inhibition: 2.5 h after addition of WST-1; for inhibition at 100 µM / inhibition at 10 µM: Porphyromonas gingivalis, ATCC33277, read-out: P. gingivalis growth inhibition
HEK-293 = test: Mammalian cytotoxicity assay; format: cell-based, human; details: for concentration up to which no toxicity was exhibited (HEK-293): range 0–62.6 μg/mL, 24 h; for non-toxic concentration as fold of bactericidal concentration (HEK-293): vs bactericidal concentration against P. gingivalis
How it was run: as §1

P. gingivalis ATCC 33277 [4] = test: Colony forming unit; format: cell-based, Porphyromonas gingivalis; details: 24 h exposure, CFUs counted after 5 days
How it was run: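 P. gingivalis ATCC 33277 at 1 × 10^8 cells/well, grown exponentially in supplemented BHI under anaerobic conditions in 96-well plates. Exposed 24 h to test compound in DMSO at 1, 10 or 100 μM. Negative controls were medium or DMSO; positive controls were tetracycline 2.81 μM and zafirlukast 25 and 50 μM. Cultures diluted 1:400, spread on blood agar, and CFUs counted after 5 days anaerobic.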

[5] = system: P. gingivalis ATCC 33277 biofilm; test: Inhibition of mono-species biofilm growth, safranin staining; format: cell-based, Porphyromonas gingivalis; details: at all concentrations tested (10, 25, 50, and 100 μM), 48 h
How it was run: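 P. gingivalis ATCC 33277 at 1 × 10^8 bacteria/well, grown logarithmically in supplemented BHI in 96-well plates. Exposed to test compound in DMSO (10, 25, 50, 100 μM) for 48 h, anaerobic, gentle shaking. Negative controls were medium or DMSO; positive controls were tetracycline 2.81 μM and zafirlukast 50 μM. Medium removed, biofilm washed three times with PBS, stained with 0.1% safranin, and percentage biofilm growth determined.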

F. nucleatum ATCC 25586 = test: Percent growth inhibition, colorimetric WST-1 assay; format: cell-based, Fusobacterium nucleatum; details: 24 h, 30 min after addition of WST-1
How it was run: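 F. nucleatum was grown in supplemented BHI to log phase (3–4 h after subculture), then seeded at 10^8 cells/well in 90 μL. It was exposed anaerobically to test compound in DMSO (1, 10, 100 μM) for 24 h. WST-1 reagent was added, and absorbance was read at 405 nm (reference 600 nm). % inhibition = 100 × [OD(control) − OD(treated)]/OD(control).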

[6] = system: murine red blood cells (mRBCs); test: Hemolytic activity against murine red blood cells; format: cell-based; details: at concentrations up to 27 μg/mL, data not shown
[7] = at all concentrations tested (1, 10, and 100 μM)

## COc1ccc(Cc2cn(C)c3ccc([N+](=O)[O-])cc23)cc1C(=O)NS(=O)(=O)c1ccccc1Br [Compound 21c]
[1]; 10 μM
  cytotoxicity to OKF6 cells by cell morphology and density: low toxicity
[1]; 100 μM
  cytotoxicity to OKF6 cells by cell morphology and density: slight increase in cytotoxicity
[2]
  viability at 24 h, 10 µM: 9 to 63%
  viability at 24 h, 100 µM: 5 to 23%
HepG2
  concentration up to which no toxicity was exhibited (HepG2): up to 62.6 μg/mL
  non-toxic concentration as fold of bactericidal concentration (HepG2): 11- to 13 fold
BEAS-2B
  concentration up to which no toxicity was observed (BEAS-2B): up to 31.3 μg/mL
  non-toxic concentration as fold of bactericidal concentration (BEAS-2B): 6 fold
P. gingivalis ATCC 33277 [3]; 100 μM, 24 h
  P. gingivalis growth inhibition: comparable or superior activity
P. gingivalis ATCC 33277 [3]
  inhibition at 100 µM: 61 to 73%
HEK-293
  concentration up to which no toxicity was exhibited (HEK-293): up to 62.6 μg/mL
  non-toxic concentration as fold of bactericidal concentration (HEK-293): 11- to 13 fold
P. gingivalis ATCC 33277 [4]; 10 μM, 10 µM
  growth inhibition by CFU assay (bactericidal activity): bactericidal

## CCCn1cc(Cc2ccc(OC)c(C(=O)NS(=O)(=O)c3ccccc3F)c2)c2cc([N+](=O)[O-])ccc21 [Compound 23a]
P. gingivalis ATCC 33277 [3]; 1 μM, 24 h
  P. gingivalis growth inhibition: little to no activity

## COc1ccc(Cc2cn(C)c3ccc([N+](=O)[O-])cc23)cc1C(=O)NS(=O)(=O)c1ccc([N+](=O)[O-])cc1 [Compound 21g]
P. gingivalis ATCC 33277 [3]; 10 μM, 24 h
  P. gingivalis growth inhibition: comparable or superior activity
P. gingivalis ATCC 33277 [3]; 100 μM, 24 h
  P. gingivalis growth inhibition: comparable or superior activity
[5]
  biofilm growth: at least 86%
P. gingivalis ATCC 33277 [4]; 10 μM
  growth inhibition by CFU assay (bactericidal activity): bactericidal

## CCCCn1cc(Cc2ccc(OC)c(C(=O)NS(=O)(=O)c3ccccc3F)c2)c2cc([N+](=O)[O-])ccc21 [Compound 24a]
P. gingivalis ATCC 33277 [3]; 1 μM, 24 h
  P. gingivalis growth inhibition: little to no activity

## COc1ccc(Cc2cn(C)c3ccc([N+](=O)[O-])cc23)cc1C(=O)NS(=O)(=O)c1ccccc1Cl [Compound 21b]
[1]; 100 μM
  cytotoxicity to OKF6 cells by cell morphology and density: slight increase in cytotoxicity
[2]
  viability at 24 h, 10 µM: 9 to 63%
  viability at 24 h, 100 µM: 5 to 23%
HepG2
  concentration up to which no toxicity was exhibited (HepG2): up to 62.6 μg/mL
  non-toxic concentration as fold of bactericidal concentration (HepG2): 11- to 13 fold
BEAS-2B
  concentration up to which no toxicity was observed (BEAS-2B): up to 31.3 μg/mL
  non-toxic concentration as fold of bactericidal concentration (BEAS-2B): 6 fold
P. gingivalis ATCC 33277 [3]; 100 μM, 24 h
  P. gingivalis growth inhibition: comparable or superior activity
P. gingivalis ATCC 33277 [3]
  inhibition at 100 µM: 61 to 73%
HEK-293
  concentration up to which no toxicity was exhibited (HEK-293): up to 62.6 μg/mL
  non-toxic concentration as fold of bactericidal concentration (HEK-293): 11- to 13 fold
P. gingivalis ATCC 33277 [4]; 10 μM, 10 µM
  growth inhibition by CFU assay (bactericidal activity): bactericidal

## COc1cc(C(=O)NS(=O)(=O)c2ccccc2C)ccc1Cc1cn(C)c2ccc(NC(=O)OC3CCCC3)cc12 [ZAF, zafirlukast, reference compound]
[2]
  viability at 24 h, 25 µM: 41%
HepG2
  concentration up to which no toxicity was exhibited (HepG2): up to 62.6 μg/mL
BEAS-2B
  concentration up to which no toxicity was observed (BEAS-2B): up to 62.6 μg/mL
HEK-293
  concentration up to which no toxicity was exhibited (HEK-293): up to 31.3 μg/mL

## CCCCn1cc(Cc2ccc(OC)c(C(=O)NS(=O)(=O)c3ccc([N+](=O)[O-])cc3)c2)c2cc([N+](=O)[O-])ccc21 [Compound 24g]
[1]; 10 μM
  cytotoxicity to OKF6 cells by cell morphology and density: low toxicity; also recorded: little to no cytotoxicity
[1]; 100 μM
  cytotoxicity to OKF6 cells by cell morphology and density: slight decrease in cell density
[2]
  viability at 24 h, 10 µM: 9 to 63%
  viability at 24 h, 100 µM: 5 to 23%
P. gingivalis ATCC 33277 [3]; 1 μM, 24 h
  P. gingivalis growth inhibition: comparable or superior activity
P. gingivalis ATCC 33277 [3]; 10 μM, 24 h
  P. gingivalis growth inhibition: comparable or superior activity
P. gingivalis ATCC 33277 [3]; 100 μM, 24 h
  P. gingivalis growth inhibition: comparable or superior activity
P. gingivalis ATCC 33277 [3]
  inhibition at 10 µM: 77 to 90%
P. gingivalis ATCC 33277 [3]; [7]
  P. gingivalis growth inhibition: 69–90%
P. gingivalis ATCC 33277 [4]; 100 μM
  growth inhibition by CFU assay (bactericidal activity): bactericidal activity

## CCCn1cc(Cc2ccc(OC)c(C(=O)NS(=O)(=O)c3ccc([N+](=O)[O-])cc3)c2)c2cc([N+](=O)[O-])ccc21 [Compound 23g]
P. gingivalis ATCC 33277 [3]; 1 μM, 24 h
  P. gingivalis growth inhibition: comparable or superior activity
P. gingivalis ATCC 33277 [3]; 10 μM, 24 h
  P. gingivalis growth inhibition: comparable or superior activity
P. gingivalis ATCC 33277 [3]; 100 μM, 24 h
  P. gingivalis growth inhibition: comparable or superior activity
P. gingivalis ATCC 33277 [3]
  inhibition at 10 µM: 77 to 90%
P. gingivalis ATCC 33277 [3]; [7]
  P. gingivalis growth inhibition: 60–90%
P. gingivalis ATCC 33277 [4]; 10 μM
  growth inhibition by CFU assay (bactericidal activity): not bactericidal

## COc1ccc(Cc2cn(C)c3ccc([N+](=O)[O-])cc23)cc1C(=O)NS(=O)(=O)c1ccccc1F [Compound 21a]
HepG2
  concentration up to which no toxicity was exhibited (HepG2): up to 62.6 μg/mL
  non-toxic concentration as fold of bactericidal concentration (HepG2): 11- to 13 fold
BEAS-2B
  concentration up to which no toxicity was observed (BEAS-2B): up to 62.6 μg/mL
  non-toxic concentration as fold of bactericidal concentration (BEAS-2B): 11- to 13 fold
P. gingivalis ATCC 33277 [3]; 100 μM, 24 h
  P. gingivalis growth inhibition: comparable or superior activity
P. gingivalis ATCC 33277 [3]
  inhibition at 100 µM: 61 to 73%
HEK-293
  concentration up to which no toxicity was exhibited (HEK-293): up to 62.6 μg/mL
  non-toxic concentration as fold of bactericidal concentration (HEK-293): 11- to 13 fold

## CCn1cc(Cc2ccc(OC)c(C(=O)NS(=O)(=O)c3ccc([N+](=O)[O-])cc3)c2)c2cc([N+](=O)[O-])ccc21 [Compound 22g]
P. gingivalis ATCC 33277 [3]; 10 μM, 24 h
  P. gingivalis growth inhibition: comparable or superior activity
P. gingivalis ATCC 33277 [3]; 100 μM, 24 h
  P. gingivalis growth inhibition: comparable or superior activity
P. gingivalis ATCC 33277 [4]; 10 μM
  growth inhibition by CFU assay (bactericidal activity): not bactericidal

## COc1ccc(Cc2cn(C)c3ccc([N+](=O)[O-])cc23)cc1C(=O)NS(=O)(=O)c1c(F)cccc1F [Compound 21d]
P. gingivalis ATCC 33277 [3]; 100 μM, 24 h
  P. gingivalis growth inhibition: comparable or superior activity
P. gingivalis ATCC 33277 [3]
  inhibition at 100 µM: 61 to 73%
F. nucleatum ATCC 25586; 1 μM
  growth inhibition against F. nucleatum: no activity
F. nucleatum ATCC 25586; 10 μM
  growth inhibition against F. nucleatum: no activity
P. gingivalis ATCC 33277 [4]; 10 μM
  growth inhibition by CFU assay (bactericidal activity): not bactericidal

## C[C@@H]1[C@H](O)[C@@H](C)/C=C/C=C/C=C/C=C/C=C/C=C/C=C/[C@H](O[C@@H]2O[C@H](C)[C@@H](O)[C@H](N)[C@@H]2O)C[C@@H]2O[C@](O)(C[C@@H](O)C[C@@H](O)[C@H](O)CC[C@@H](O)C[C@@H](O)CC(=O)O[C@H]1C)C[C@H](O)[C@H]2C(=O)O [amphotericin B]
[6]
  hemolytic activity: 0%

## COc1ccc(Cc2cn(CC(C)C)c3ccc([N+](=O)[O-])cc23)cc1C(=O)NS(=O)(=O)c1ccc([N+](=O)[O-])cc1 [Compound 25g]
P. gingivalis ATCC 33277 [3]; 100 μM, 24 h
  P. gingivalis growth inhibition: comparable or superior activity
P. gingivalis ATCC 33277 [3]
  inhibition at 100 µM: 61 to 73%
P. gingivalis ATCC 33277 [4]; 10 μM
  growth inhibition by CFU assay (bactericidal activity): not bactericidal
